In PubChem BioAssay AID504775 (Broad Institute, 2011) one finds activation data, which are given here for 61 compounds.

The whole screen tested about 320,000 compounds, of which about 310 (0.097%) were called active.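 Rule for the calls: active = mean replicate activation of at least 60% and every replicate at or above 60%; inconclusive = mean or all-replicate condition met, but not both; inactive = mean below 60% and not all replicates reaching 60%.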 What follows is part of a selection rich in actives, with near analogues and random picks from the rest.

This assay can be described thus: activators of SR-BI mediated DiI-HDL uptake, primary screen, ldlA[mSR-BI] CHO cells, DiI fluorescence (AID 504775).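 Note: 0% = median plate neutral-control signal and 100% = twice that signal.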 As to conditions: 3 h, at 12.5 µM, hits give high values, 100 = double the neutral-control signal. The method in brief: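 System: LDL receptor-deficient CHO ldlA cells overexpressing murine SR-BI | Timing: 3 h uptake period with compound, 37 °C | Medium: HEPES-buffered (25 mM, pH 7.4) F12 plus 0.5% BSA | Dosing: Single-point compound dose | Signal: Bottom-read fluorescence, 550/595 nm | Read-out: Retained DiI signal reflecting DiI-HDL uptake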
Take `CN(C)C(=O)CCc1ccc2c3c([nH]c2c1)[C@]1(CCC2CCCC2)[C@@H](C(=O)N2CCOCC2)C[C@H](CC(=O)NCc2ccco2)C(=O)N1CC3`: the activation is 14.3% (inactive).
The result for `CCOC(=O)c1ccccc1NC(=O)CSc1nc2c(sc(=S)n2CC)c(=O)[nH]1` reads 15.7% (inactive); that for `Cc1ccccc1N(C(=O)CNC(=O)c1cccs1)C(C(=O)NC1CCCC1)c1ccncc1` (stereo unspecified), 4.44% (inactive).
As to `CN(C)C(=S)N=c1ssc(=S)n1Cc1ccco1`, the activation was -0.753% (inactive).
The value for `CC12CCCCC1=CC(=O)CC2` (stereo unspecified) was 0.111% (inactive); that for `COC[C@@H]1NS(=O)(=O)c2ccc(Br)cc2O[C@H]1c1ccccc1` was -5.43% (inactive).
For the compound `O=C(CC(=O)c1cccnc1)c1ccccc1`, the activation was -1.21% (inactive).
The value for `Cc1nc(N)nc(Cl)c1CCC1OCCO1` was 19.5% (inactive).
The value for `COc1cc(/C=C/c2ccc(/C=C/c3cc(OC)c(OC)c(OC)c3)cc2)cc(OC)c1OC` was -51.2% (inactive).
The value for `COc1ccc(NS(=O)(=O)c2ccc(N3CCOCC3)c(NC(=O)/C=C/C(=O)O)c2)cc1` was 22.2% (inactive).
As to `Nc1ccc2[nH]c(=S)sc2c1`, the activation is -5.72% (inactive).
With `Cc1ccc(S(=O)(=O)N2CCC(C(=O)N3CCCCCCC3)CC2)cc1`, the activation was -7.71% (inactive).
The result for `CCOc1cc(C(=O)N(Cc2ccccc2)c2ccc(C)cc2)ccc1OCC(=O)N1CCOCC1` reads -5.71% (inactive); that for `COc1ccc2sc(-c3ccccc3OC)c(-c3ccc(OCCN4CCCC4)cc3)c2c1`, 88% (active); that for `O=C1NC(=O)C(CCc2ccccc2)(c2ccccc2)N1` (stereo unspecified), 20.8% (inactive).
The result for `CC(=NNC(=S)N1CCCCCC1)c1ccccn1` reads -22.4% (inactive).
The result for `COc1ccc(NC(=O)/C(N=Nc2cccc(S(=O)(=O)Nc3ccc(SC(F)F)cc3)c2)=C(\C)O)cc1` reads 19.4% (inactive).
Turning to `CCCCN1CC(COCc2ccccc2)OCCS1(=O)=O` (stereo unspecified), the activation is 17.3% (inactive).
As to `O=c1oc2ccccc2c(=O)c2ccccc12`, the activation was 23.4% (inactive).
The result for `O=C(Nc1c(Br)cc2c(c1Br)Cc1cc([N+](=O)[O-])ccc1-2)C(Cl)Cl` reads -60.9% (inactive).
The result for `O=C1C(=O)N(c2ccccc2)C(c2ccccc2)C1c1ccccc1` (stereo unspecified) reads -3.47% (inactive); that for `CN(CCc1ccccc1)C(=O)c1cccc(NC(=O)Cc2cccc(NC(=O)C3CCCN(C(=O)CCc4ccccc4)C3)c2)c1` (stereo unspecified), -78.5% (inactive); that for `O=C1/C(=C\c2ccc([N+](=O)[O-])cc2)CS(=O)(=O)C/C1=C/c1ccc([N+](=O)[O-])cc1`, -17.7% (inactive).
The value for `CCN1C[C@@H]2[C@@H]3C(=O)N(C)C(=O)[C@@H]3[C@](C)(C1=O)N2C(=O)c1ccccc1` was -27.8% (inactive); that for `CCCN(CC(=O)Nc1ccc(C(N)=O)cc1)CC(=O)Nc1ccccc1C` was 13.5% (inactive); that for `C(#CCN1CCOCC1)CCCN1CCOCC1` was 16.4% (inactive).
For the compound `CCC(c1nnnn1C1CCCC1)N1CCN(C(=O)c2ccco2)CC1` (stereo unspecified), the activation was 3.81% (inactive).
The value for `CC(C)Cc1nnc(N)s1` was 10.1% (inactive); that for `N#CC1=C(N)Oc2cc(N)ccc2C1c1ccccc1` (stereo unspecified) was 23.9% (inactive); that for `O=C1OC(Oc2ccc(Br)cc2)(c2ccccc2)c2ccccc21` (stereo unspecified) was -0.981% (inactive).
For `COc1ccc(CNC(=O)CN2C(=O)c3ccccc3S2(=O)=O)cc1`, the activation was 16.4% (inactive).
The value for `CCC(CC)c1nnc(NC(=O)C2=COCCO2)s1` was 9.84% (inactive).
The value for `NC(=O)C1CCN(C(=O)c2cc(S(=O)(=O)N3CCN(c4ccccc4)CC3)ccc2Cl)CC1` was 3.45% (inactive).
For `c1ccc2[nH]c(NCCN3CCOCC3)nc2c1`, the activation is 62.8% (active).
The value for `Cc1ccc(C)c(S(=O)(=O)N(C)c2ccc(OC(=O)C3CCN(C(=O)c4ccc(F)cc4)CC3)cc2)c1` was -12.3% (inactive).
Take `Oc1ccc(-c2nc3ccccc3nc2-c2ccc(O)cc2O)c(O)c1`: the activation is -26% (inactive).
Take `CC(C)c1ccc(C=NNc2ccc([N+](=O)[O-])cn2)cc1`: the activation was 2.92% (inactive).
The result for `CC(C)C(c1nnnn1CCc1ccccc1)N1CCN(C(=O)c2ccco2)CC1` (stereo unspecified) reads 424% (active).
The result for `CN(C(=O)c1ccc(NC(=O)Cc2cccc(NC(=O)C3CCN(C(=O)c4ccccc4)CC3)c2)cc1)C1CC1` reads -15% (inactive).
The result for `Oc1cccc(CCc2ccccn2)c1` reads 0.288% (inactive); that for `O=C1C2C3C=CC(C3)C2C(=O)N1c1ncc([N+](=O)[O-])s1` (stereo unspecified), 8.82% (inactive).
With `COc1ccc2nc(N3C(=O)C(O)=C(C(=O)c4ccco4)C3c3ccco3)sc2c1` (stereo unspecified), the activation was 2.11% (inactive).
The value for `CC1CN(Cc2ccco2)C(=S)N(c2ccccc2)C1=O` (stereo unspecified) was 33.1% (inactive); that for `O=C(CSC(=S)N1CCOCC1)c1ccccc1` was -13.4% (inactive); that for `Cc1nc2ccc(N)nc2nc1C` was -22.1% (inactive).
The result for `Nc1cc(=O)n(Cc2ccccc2)c(=O)n1Cc1ccccc1` reads -0.22% (inactive); that for `COc1ccccc1N1CCN(C(=O)c2ccc(NC3=NC4CS(=O)(=O)CC4S3)cc2)CC1` (stereo unspecified), 14.4% (inactive); that for `Cc1cc(OCCCC(=O)Nc2cc(S(=O)(=O)N3CCOCC3)ccc2N2CCOCC2)ccc1Cl`, -17.2% (inactive).
Turning to `COc1ccc2c(c1)[C@H]1[C@H](CO2)[C@H](c2ccccc2)[C@]2(C)C(=O)Nc3cc(F)c(F)cc3C(=O)N12`, the activation was -10.6% (inactive).
The result for `O=C(NN=Cc1ccccc1)c1ccccc1` reads 4.39% (inactive); that for `COc1ccc(C(C(=O)NC2CCCCC2)N(C(=O)c2snc(C(N)=O)c2N)c2ccccc2OC)cc1` (stereo unspecified), 13.6% (inactive).
The result for `COc1ccc(Br)cc1/C=N/Nc1ccc(S(=O)(=O)Nc2ccccc2C(=O)O)cc1[N+](=O)[O-]` reads 16.3% (inactive); that for `N#CCc1c[nH]c2ccc([N+](=O)[O-])cc12`, 13.4% (inactive); that for `O=C(NCCc1ccccc1)c1ccc(NC2=NC3CS(=O)(=O)CC3S2)cc1` (stereo unspecified), 85.7% (active).
`c1ccc2cc3c(NCCN4CCOCC4)ccnc3cc2c1`: the activation was 30.5% (inactive).
As for `COc1ccc(CNCCCNCc2ccc(OC)c(OC)c2)cc1OC`, the activation was 4.58% (inactive).
The value for `CCN(CC)S(=O)(=O)c1cccc(NC(=O)c2ccc(S(=O)(=O)N3CCCC3)cc2)c1` was -41.2% (inactive); that for `NN=C(NN=Cc1ccccc1)c1ccccc1` was 1.04% (inactive); that for `C#CCOCCOCCOCCNc1nc(N2CCOCC2)nc(N2CCN(C(=O)[C@H](Cc3ccc(O)cc3)n3cc(CCO)nn3)CC2)n1` was 15.4% (inactive).
The result for `Cc1ccc(S(=O)(=O)CCC(=O)OCC(=O)N(C)Cc2ccccc2)cc1` reads 31.8% (inactive).
The result for `Cc1csc(NC(=O)C2=COCCO2)n1` reads 11% (inactive).
